pIC50: −log10 of the molar value.
Key:
P388 [1] = test: Growth inhibition of mouse P388 cells by in vitro assay; format: functional, cell-based; conditions: read-out: I50
Summary of the method: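 P-388 murine leukemia cells kept in suspension culture were incubated with a range of diacridine concentrations. The concentration that reduced the rate of cell growth by 50% was taken as the I50.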

P388 [2] = test: Antitumor activity against mouse P388 cells allografted in BDF/1 mouse assessed as increase in life span at optimal dose consecutively administered on day 1 to day 9 post challenge relative to control; format: functional
Summary of the method: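 P-388 tumour passaged as ascites in DBA/2 mice; 1×10^6 ascites cells given ip to BDF/1 mice on day 0. Drug given daily for 9 consecutive days from day 1 to groups of six mice at 20, 10, 5, 2.5, 1.25 and 0.625 mg/kg/day. Day of death recorded; % ILS calculated from treated vs control life spans; dose giving optimal % ILS reported.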

Mus musculus = test: Toxicity in mouse P388 cells allografted BDF/1 mouse consecutively administered on day 1 to day 9 post challenge measured on day 5; format: organism-based

SMILES | pIC50 (P388 [1]) | ILS (P388 [2]) | LD10 (Mus musculus)
CCCOc1ccc2c(NCCCCCCCCNc3c4ccccc4nc4cc(OCCC)ccc34)c3ccccc3nc2c1 | 6.68 | 63% | 5.5 mg/kg/day
c1ccc2c(NCCNc3c4ccccc4nc4ccccc34)c3ccccc3nc2c1 | 5.85 | 7% | 4.3 mg/kg/day
COc1ccc2c(NCCNc3c4ccccc4nc4cc(OC)ccc34)c3ccccc3nc2c1.Cl | – | 0% | 7.2 mg/kg/day
COc1ccc2c(NCCCCCCCCNc3c4ccccc4nc4cc(OC)ccc34)c3ccccc3nc2c1 | – | 84% | 10.5 mg/kg/day
CCCCOc1cccc2c(NCCNc3c4ccccc4nc4c(OCCCC)cccc34)c3ccccc3nc12 | – | 9% | 12.5 mg/kg/day
c1ccc2c(NCCCCCCCCCCNc3c4ccccc4nc4ncccc34)c3cccnc3nc2c1 | – | 22% | –
CCc1cccc2c(NCCCCNc3c4ccccc4nc4c(CC)cccc34)c3ccccc3nc12 | – | 10% | 7.4 mg/kg/day
COc1ccc2c(NCCCCCCCCNc3c4ccc(Cl)cc4nc4cc(OC)ccc34)c3ccc(Cl)cc3nc2c1.Cl | – | 17% | > 20 mg/kg/day
COc1cccc2c(NCCCCCCCCNc3c4ccccc4nc4c(OC)cccc34)c3ccccc3nc12 | 6.54 | 89% | 13.5 mg/kg/day
CSc1ccc2c(NCCCCCCCCNc3c4ccccc4nc4cc(SC)ccc34)c3ccccc3nc2c1.Cl | 6.43 | 27% | 8 mg/kg/day
CCCCOc1cccc2c(NCCCCCCCCNc3c4ccccc4nc4c(OCCCC)cccc34)c3ccccc3nc12 | 6.72 | 7% | 7.6 mg/kg/day
c1ccc2c(NCCCCCCCCNc3c4ccccc4nc4ccccc34)c3ccccc3nc2c1 | 6.49 | 60% | 13.5 mg/kg/day
O=[N+]([O-])c1ccc2c(NCCCCCCCCNc3c4ccccc4nc4cc([N+](=O)[O-])ccc34)c3ccccc3nc2c1 | 6.48 | 45% | > 20 mg/kg/day
c1ccc2c(NCCCCCCNc3c4ccccc4nc4ccccc34)c3ccccc3nc2c1 | 6.42 | 54% | 9 mg/kg/day
Brc1ccc2c(NCCCCCCCCNc3c4ccccc4nc4cc(Br)ccc34)c3ccccc3nc2c1 | 6.68 | 9% | > 20 mg/kg/day
COc1cccc2c(NCCCCCCCCNc3c4ccc([N+](=O)[O-])cc4nc4c(OC)cccc34)c3ccc([N+](=O)[O-])cc3nc12.Cl | – | 86% | > 20 mg/kg/day
CCCOc1cccc2c(NCCCCNc3c4ccccc4nc4c(OCCC)cccc34)c3ccccc3nc12.Cl | – | 9% | 9.8 mg/kg/day
COc1ccc(C)c2c(NCCCCCCCCNc3c4ccccc4nc4c(OC)ccc(C)c34)c3ccccc3nc12.Cl | – | 20% | 12.5 mg/kg/day
COc1ccc2c(NCCCCCCCCNc3c4ccc(OC)cc4nc4cc([N+](=O)[O-])ccc34)c3ccc([N+](=O)[O-])cc3nc2c1 | – | 21% | > 20 mg/kg/day
COc1cccc2c(NCCCCCCNc3c4ccccc4nc4c(OC)cccc34)c3ccccc3nc12 | 6.72 | 62% | 12.5 mg/kg/day
CCCCOc1cccc2c(NCCCCCCNc3c4ccccc4nc4c(OCCCC)cccc34)c3ccccc3nc12 | 6.44 | 7% | 6.5 mg/kg/day
CCc1cccc2c(NCCCCCCCCNc3c4ccccc4nc4c(CC)cccc34)c3ccccc3nc12 | 6.64 | 42% | 12 mg/kg/day
CSc1cccc2c(NCCCCCCCCNc3c4ccccc4nc4c(SC)cccc34)c3ccccc3nc12 | 6.07 | 13% | > 20 mg/kg/day
Cl.Nc1ccc2nc3ccccc3c(NCCCCCCCCNc3c4ccccc4nc4ccc(N)cc34)c2c1 | – | 60% | > 20 mg/kg/day
COc1ccc2nc3ccccc3c(NCCCCCCCCNc3c4ccccc4nc4ccc(OC)cc34)c2c1 | 6.72 | 30% | 6 mg/kg/day

SMILES | pIC50 (P388 [1]) | ILS (P388 [2]) | LD10 (Mus musculus)
c1ccc2c(NCCCCNc3c4ccccc4nc4ccccc34)c3ccccc3nc2c1 | 5.57 | 13% | 11 mg/kg/day
COc1ccc2c(NCCCCCCCCCCNc3c4ccccc4nc4cc(OC)ccc34)c3ccccc3nc2c1.Cl | – | 55% | 8 mg/kg/day
COc1ccc2c(NCCCCCCNc3c4ccccc4nc4cc(OC)ccc34)c3ccccc3nc2c1 | 6.62 | 71% | 9.5 mg/kg/day
CCCOc1ccc2c(NCCCCCCNc3c4ccccc4nc4cc(OCCC)ccc34)c3ccccc3nc2c1 | 6.49 | 37% | 6.8 mg/kg/day
Cc1ccc2c(NCCCCCCCCNc3c4ccccc4nc4cc(C)ccc34)c3ccccc3nc2c1.Cl | – | 59% | 7.3 mg/kg/day
Clc1ccc2c(NCCCCCCCCNc3c4ccccc4nc4cc(Cl)ccc34)c3ccccc3nc2c1 | 6.64 | 29% | > 20 mg/kg/day
COc1ccc2c(NCCCCCCCCNc3c4ccc(OC)cc4nc4ccc(Cl)cc34)c3cc(Cl)ccc3nc2c1 | 6.80 | 18% | 7 mg/kg/day
COc1ccc2c(NCCCCNc3c4ccccc4nc4cc(OC)ccc34)c3ccccc3nc2c1.Cl | – | 10% | > 20 mg/kg/day
CCc1cccc2c(NCCCCCCCCCCNc3c4ccccc4nc4c(CC)cccc34)c3ccccc3nc12 | 6.82 | 33% | 13 mg/kg/day
c1ccc2c(NCCCCCCCCCCNc3c4ccccc4nc4ccccc34)c3ccccc3nc2c1 | 6.42 | 33% | 7 mg/kg/day
c1ccc2c(NCCCCCCCCCCCCNc3c4ccccc4nc4ncccc34)c3cccnc3nc2c1 | – | 10% | –
Cc1ccc2c(NCCCCCCCCNc3c4ccccc4nc4c(C)c(C)ccc34)c3ccccc3nc2c1C.Cl | – | 60% | 8 mg/kg/day
COc1ccc2nc3ccccc3c(NCCCCCCNc3c4ccccc4nc4ccc(OC)cc34)c2c1 | 6.49 | 25% | 8.6 mg/kg/day
Cl.Nc1ccc2c(NCCCCCCCCNc3c4ccccc4nc4cc(N)ccc34)c3ccccc3nc2c1 | – | 58% | > 20 mg/kg/day
c1ccc2c(NCCCCCCCNc3c4ccccc4nc4ccccc34)c3ccccc3nc2c1 | 6.49 | 67% | 12.5 mg/kg/day
CCc1cccc2c(NCCNc3c4ccccc4nc4c(CC)cccc34)c3ccccc3nc12 | – | 20% | 16 mg/kg/day
Cl.Nc1ccc2c(NCCCCCCNc3c4ccccc4nc4cc(N)ccc34)c3ccccc3nc2c1 | 6.68 | 47% | > 20 mg/kg/day
c1ccc2c(NCCCCCNc3c4ccccc4nc4ccccc34)c3ccccc3nc2c1 | – | 36% | 12.5 mg/kg/day
COc1ccc2nc3cc(Cl)ccc3c(NCCCCCCCCNc3c4ccc(Cl)cc4nc4ccc(OC)cc34)c2c1 | – | 9% | > 20 mg/kg/day
COc1ccc2c(NCCCCCCCCNc3c4ccc(OC)cc4nc4c(OC)cccc34)c3cccc(OC)c3nc2c1 | 6.38 | 66% | 13 mg/kg/day
c1ccc2c(NCCCCCCCCCCCCNc3c4ccccc4nc4ccccc34)c3ccccc3nc2c1 | 6.49 | 10% | 6.5 mg/kg/day
CCc1cccc2c(NCCCCCCNc3c4ccccc4nc4c(CC)cccc34)c3ccccc3nc12 | 6.64 | 43% | 16 mg/kg/day
CCOc1cccc2c(NCCCCCCCCNc3c4ccccc4nc4c(OCC)cccc34)c3ccccc3nc12 | – | 76% | 13.5 mg/kg/day
O=[N+]([O-])c1ccc2c(NCCCCCCNc3c4ccccc4nc4cc([N+](=O)[O-])ccc34)c3ccccc3nc2c1 | 6.32 | 37% | > 20 mg/kg/day
